Reference: the RNAGym collection of RNA variant scans (doi:10.1126/science.aae0568)
Variants at the floor of the assay were thinned out.

B1: tRNA (parent)
chain: GUUCCGUUGGCGUAAUGGUAACGCGUCUCCCUCCUAAGGAGAAGACUGCGGGUUCGAGUCCCGUACGGAACG

Variants of: B1
Assay: yeast fitness relative to wild type (ratio to wild type); higher = fitter; tRNA-Arg(CCU), competitive growth, 37 C, YPD
In short: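 Genotype frequency changes were the basis for Darwinian fitness relative to wild type. The frequencies came from 100-nucleotide paired-end sequencing of gene amplicons from the start population and each end population of pooled yeast strains with tRNA-Arg(CCU) gene variants at the native locus. Competition ran in YPD at 37°C for 24 hours in six replicates, genotypes needed ≥ 100 starting reads, and estimates < 0.5 were set to 0.5.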

| Variant | yeast fitness |
| --- | --- |
| C5U C24U A40C A45U | ≤ 0.5 |
| C5U C29A A69C | ≤ 0.5 |
| C5U G52A C66U | 0.584 |
| C5U G12A C60G | ≤ 0.5 |
| C5U G12A A40U A45G C60A G63A | ≤ 0.5 |
| C5U G17A C66A | 0.522 |
| C5U C22G C29G U32C | ≤ 0.5 |
| C5U C22U C33U G68C A69U | ≤ 0.5 |
| C5U C24U A69C | 0.777 |
| C5U C22U A37C G48U C55A | ≤ 0.5 |
| C5U C62U A65C | 0.739 |
| C5U G48A C55U | 0.558 |
| C5U C11G C24U A42C A65C A70U | ≤ 0.5 |
| C5U C11A A45G | 0.537 |
| C5U C22G C24G C31U A70C | ≤ 0.5 |
| C5U C11A C24G C27G A36U G38C C60G C66A | 0.522 |
| C5U C22U C33U A70C | ≤ 0.5 |
| C5U U7C C24A C61U | ≤ 0.5 |
| C5U G25C A42U A69U | ≤ 0.5 |
| C5U C11A A14C C33G | ≤ 0.5 |
| C5U U7G A14G C30A A65C | 0.704 |

| Variant | yeast fitness |
| --- | --- |
| C5U C11A A21G G23C U64A | ≤ 0.5 |
| C5U G10A C27G G48C C61G | ≤ 0.5 |
| C5U U8G A20G C34A | ≤ 0.5 |
| C5U C11G C49U C61A | ≤ 0.5 |
| C5U G12C G44C | 0.53 |
| C5U C11A G50C C66U | ≤ 0.5 |
| C5U G10A U16A A65G | ≤ 0.5 |
| C5U C24U A36G C46A | 0.92 |
| C5U U8C C30G C31G A65C | ≤ 0.5 |
| C5U G10A A14U C31A C46A A65U | ≤ 0.5 |
| C5U C22A G25A C66U | ≤ 0.5 |
| C5U C11U A36U C62A | ≤ 0.5 |
| C5U A57U C61U | 0.59 |
| C5U G17C C29A C46G G56A | ≤ 0.5 |
| C5U C22A C29U G51C | ≤ 0.5 |
| C5U G17A C60G G67A | ≤ 0.5 |
| C5U G44A C55U | 0.629 |
| C5U C11G A15U G56C C61G | ≤ 0.5 |
| C5U C22A A45C | 0.564 |
| C5U C11U C60U A69U | 0.538 |
| C5U C31G U47C G48C | ≤ 0.5 |

| Variant | yeast fitness |
| --- | --- |
| C5U C11A C24G C27G A36U G38C U53G | ≤ 0.5 |
| C5U C11A A21G A40U | 0.68 |
| C5U G12A A40U G44U A45G C60A | ≤ 0.5 |
| C5U C29G C30A G63A U64G A69C | 0.572 |
| C5U U13A C27G A57C G67A A69U | ≤ 0.5 |
| C5U C11A A14G A42G C49U U64A | ≤ 0.5 |
| C5U G10A A20G A36U A43C C61G | ≤ 0.5 |
| C5U C22G C24G C31U | 0.552 |
| C5U C46G | 0.93 |
| C5U G39A G48A A57U | 0.565 |
| C5U G10A A70U | 0.609 |
| C5U C22G A40G | 0.741 |
| C5U G44C G68C | 0.697 |
| C5U C22G C24A | ≤ 0.5 |
| C5U C22U U26A C55G | ≤ 0.5 |
| C5U G52A G63C | ≤ 0.5 |
| C5U C11A C24G C27G A36U G38C A70C | ≤ 0.5 |
| C5U C22U C27U A42G C55A C60A | ≤ 0.5 |
| C5U C27G G38A A69C | ≤ 0.5 |
| C5U G18A A40U U47C U53C G68A | ≤ 0.5 |
| C5U G50C | 0.699 |

| Variant | yeast fitness |
| --- | --- |
| C5U C33G C61A C66U | ≤ 0.5 |
| C5U C34U U35C A70C | ≤ 0.5 |
| C5U G50C G51C G56C G67A | ≤ 0.5 |
| C5U C11A A43U C66U | 0.621 |
| C5U C34A G56A | ≤ 0.5 |
| C5U G6C | 0.818 |
| C5U U8A | 0.632 |
| C5U G10C C30G C34U A42C G52A | ≤ 0.5 |
| C5U G48A C55U C66U | 0.521 |
| C5U U8C A20G C30A G68U | ≤ 0.5 |
| C5U G17C U26G A69U | ≤ 0.5 |
| C5U C34A C55U | 0.529 |
| C5U C61A G67A | 0.576 |
| C5U U7A A65C | 0.64 |
| C5U C34U C60U | ≤ 0.5 |
| C5U C11U A65U C66G | ≤ 0.5 |
| C5U C46G A65G | 0.661 |
| C5U G18C U26G | ≤ 0.5 |
| C5U C24U G56C | 0.53 |
| C5U G23A G25C | 0.65 |
